The values below come from ChEMBL document CHEMBL3098071, “Synthesis and evaluation of novel azoles as potent antifungal agents” (2014).

Values after ≈ are worked out from the molar mass of the structure shown.

What all share (assay type): functional
Test [1] relates to Candida albicans. Nature of the test: Ratio of voriconazole MIC80 to compound MIC80 for Candida albicans SC5314.
Test [2] relates to Candida albicans. Nature of the test: Ratio of itraconazole MIC80 to compound MIC80 for Candida albicans SC5314.
For test [3], the system named is Nannizzia gypsea. Description: Antimicrobial activity against Microsporum gypseum by broth microdilution method.
For test [4], the system named is Aspergillus fumigatus. Nature of the test: Antimicrobial activity against Aspergillus fumigatus by broth microdilution method.
In test [5] the test system is Trichophyton rubrum. Nature of the test: Antimicrobial activity against Trichophyton rubrum by broth microdilution method.
The subject of test [6] is Nakaseomyces glabratus. Description: Antimicrobial activity against Candida glabrata by broth microdilution method.
Test [7] concerns Cryptococcus neoformans. Nature of the test: Antimicrobial activity against Cryptococcus neoformans after 72 hrs by broth microdilution method. The procedure, abridged: (§1)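 Broth microdilution in 96-well plates following NCCLS methods. Compounds were dissolved in DMSO, serially diluted in growth medium, inoculated and incubated at 35°C. MIC read at 24 h for Candida albicans and at 72 h for Cryptococcus neoformans. MIC80 is the first well with about 80% less growth than the drug-free well. Values are means of three replicate tests.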

The test system of test [8] is Candida parapsilosis. Description: Antimicrobial activity against Candida parapsilosis by broth microdilution method. The settings on record: Lodderomyces parapsilosis.
For test [9], the system named is Candida albicans. Description: Antimicrobial activity against Candida albicans SC5314 after 24 hrs by broth microdilution method. The settings on record: SC5314, 24 h. In outline:
as §1

For test [10], the system named is Candida albicans. Description: Antimicrobial activity against Candida albicans Y0109 after 24 hrs by broth microdilution method. The settings on record: Y0109, 24 h. The procedure, abridged:
as §1

Test [11] has as its system Nakaseomyces glabratus. Nature of the test: Ratio of ketoconazole MIC80 to compound MIC80 for Candida glabrata.
The test system of test [12] is Nakaseomyces glabratus. Description: Ratio of fluconazole MIC80 to compound MIC80 for Candida glabrata.
Test [13] deals with Nakaseomyces glabratus. Nature of the test: Ratio of itraconazole MIC80 to compound MIC80 for Candida glabrata.
In test [14] the test system is Nakaseomyces glabratus. Description: Ratio of voriconazole MIC80 to compound MIC80 for Candida glabrata.

`OC(CN1CCN(CCCSc2nnc(-c3ccccc3Cl)o2)CC1)(Cn1cncn1)c1ccc(F)cc1F` (configuration not stated): the Ratio was 16 in test [1] and 64 in test [2]. The MIC80 was 4 µg/mL (≈ 6.94 µM) in test [3]; greater than 64 µg/mL in test [4]; 0.25 µg/mL (≈ 0.434 µM) in test [5]; 0.25 µg/mL (≈ 0.434 µM) in test [6]; 0.25 µg/mL (≈ 0.434 µM) in test [7]; 0.25 µg/mL (≈ 0.434 µM) in [8]. In addition, the MIC80 in [9] and in [10] was 0.0039 µg/mL (≈ 0.00677 µM) in each case.
For `OC(CN1CCN(CCCSc2nnc(-c3cccc(Br)c3)o2)CC1)(Cn1cncn1)c1ccc(F)cc1F` (configuration not stated), the Ratio was determined as 2051 in [11], 256 in [12], 32 in [13] and 16 in [14]. Moreover, the MIC80 in test [3] is 1 µg/mL (≈ 1.61 µM); in test [4], greater than 64 µg/mL; in test [5], 0.25 µg/mL (≈ 0.403 µM); in test [6], 0.0039 µg/mL (≈ 0.00629 µM); in test [7], 0.25 µg/mL (≈ 0.403 µM); in test [8], 0.25 µg/mL (≈ 0.403 µM). The MIC80 in test [9] and in test [10] was 0.0625 µg/mL (≈ 0.101 µM) each time.
